Screening data (PubChem BioAssay)
KCNK9 block = KCNK9 potassium channel inhibitors, primary screen, HEK293 cells, thallium flux | 1.2% of 310,000 active | FluxOR thallium flux fluorescence; stronger effect = lower value | B-score at 10 µM;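 active means ratio B-score over 3 SD below the library mean, with starting fluorescence within 5 SD of its mean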;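 further: negative B-score means less thallium flux so channel inhibition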
hERG protect = hERG rescue from dofetilide block, primary screen, cell-based, CHO-hERG, FluxOR thallium flux, dofetilide IC70; 0.51% of 310,000 active; activation (rescue from dofetilide block), less the hit threshold, % at 10 µM; dofetilide IC70 present;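 active means activation above the mean of controls blocked by dofetilide plus 5 SD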;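 further: thallium influx through hERG after potassium depolarization seen as dye fluorescence rise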
KCNQ1 act = potentiators or activators of KCNQ1 channel, primary screen, cell-based, thallium flux, high-throughput; Potassium voltage-gated channel subfamily KQT member 1 (Homo sapiens), P51787; CHO-K1 KCNQ1, thallium flux FluxOR fluorescence; stronger effect = higher value; B-score at 10 µM; 0.35% of 310,000 active;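 active means fluorescence ratio B-score, a plate-corrected score, at least three library SD, with initial intensity B-score within 5 SD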
Target sequence (P51787 whole entry, looked up): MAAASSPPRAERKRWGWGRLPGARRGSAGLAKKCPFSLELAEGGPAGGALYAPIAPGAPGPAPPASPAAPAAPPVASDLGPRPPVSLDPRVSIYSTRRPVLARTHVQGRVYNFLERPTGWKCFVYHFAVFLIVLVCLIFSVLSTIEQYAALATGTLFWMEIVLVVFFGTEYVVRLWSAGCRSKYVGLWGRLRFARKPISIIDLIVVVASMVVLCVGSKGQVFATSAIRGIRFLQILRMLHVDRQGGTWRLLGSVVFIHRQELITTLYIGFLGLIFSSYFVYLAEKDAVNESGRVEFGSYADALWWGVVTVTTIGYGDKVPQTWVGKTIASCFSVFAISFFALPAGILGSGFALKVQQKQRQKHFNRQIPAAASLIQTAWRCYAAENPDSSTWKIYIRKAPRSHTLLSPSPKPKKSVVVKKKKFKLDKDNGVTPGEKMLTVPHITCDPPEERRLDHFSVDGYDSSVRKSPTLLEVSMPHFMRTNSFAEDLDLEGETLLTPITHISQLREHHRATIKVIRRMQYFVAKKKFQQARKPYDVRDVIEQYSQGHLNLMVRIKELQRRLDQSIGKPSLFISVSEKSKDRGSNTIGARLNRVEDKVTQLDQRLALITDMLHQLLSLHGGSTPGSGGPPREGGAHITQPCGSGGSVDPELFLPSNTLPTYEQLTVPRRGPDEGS
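System: Stable KCNQ1 CHO-K1 line | Incubation: 90 min dye loading and 20 min compound exposure, both at room temperature | Measure: Ratio B score | Medium: Assay buffer for compound exposure, DMSO matched across wells | Compound dosing: Single-concentration screen | Probe or stimulus: K+/Tl+ depolarizing stimulus | Measured by: Kinetic FluxOR fluorescence, 10 s baseline plus 110 s post-stimulus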
KCNQ1 inh = inhibitors of human KCNQ1 channel, primary screen, cell-based, thallium flux, high-throughput | 1.3% of 310,000 active | Potassium voltage-gated channel subfamily KQT member 1 (Homo sapiens), P51787 | AID 2642, 2010 | CHO-K1 KCNQ1, FluxOR thallium flux fluorescence; stronger effect = higher value | B-score at 10 µM;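 active means compounds whose thallium flux B-score, printed positive for inhibition, exceeds three library SD while starting fluorescence stays within three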;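 further: channel opened by potassium depolarization with thallium stimulus after 20 min compound exposure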
Kir21 block = inhibitors of mouse Kir2.1 inward-rectifier potassium channel. B-score at 10 µM. HEK293-Kir2.1, FluxOR thallium flux fluorescence; stronger effect = lower value. AID 1672, 2009. 0.85% of 310,000 active;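 active means fluorescence ratio B-score at or below minus 3 SD of library scores, with starting-brightness B-score within 2 SD, cut at about -4.2 in these data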;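 further: channel flux triggered by added potassium and thallium sulfate stimulus; B-score of peak minus minimum fluorescence over baseline after thallium stimulus; more negative B-score means stronger Kir2.1 block with less thallium influx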
KCNK3 inh = human KCNK3 channel inhibitors, primary screen, CHO cells, FluxOR thallium flux, B-score; B-score at 10 µM; Potassium channel subfamily K member 3 (Homo sapiens), O14649; AID 602410, 2012; FluxOR fluorescence; stronger effect = lower value; 0.84% of 340,000 active;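 active means B-score under library mean minus 4 SD, starting fluorescence ratio at most library mean plus 5 SD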;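 further: more negative B-score means stronger inhibition of thallium flux through KCNK3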
KCNK9 block conf = KCNK9 potassium channel inhibitors, confirmation, HEK293 cells, thallium flux, duplicate; shares compounds with KCNK9 block; FluxOR thallium flux fluorescence; inhibition, % at 10 µM; 43% of 4,900 active;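 active means thallium signal inhibited by more than 5 SD of the compound-free buffer control wells, on both duplicate plates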;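 further: 0% = assay buffer control wells without compound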
Kir2-1 spec = mouse Kir2.1 channel inhibition, confirmation, selectivity assay for KCNK9 modulator project, cell-based, HEK293, thallium flux; shares compounds with KCNK9 block; Kir2.1 cells, FluxOR thallium flux fluorescence; inhibition, % at 10 µM; 4% of 4,900 active; AID 492993, 2010;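 active means thallium signal drop more than 5 SD beyond the mean of the no-compound control wells, seen in both duplicate plates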;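 further: signal is fluorescence rise after thallium addition divided by baseline fluorescence; plate controls were assay buffer only for no effect and full block by chlorpromazine control for full effect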
KCNK9 uninduced = thallium flux in non-induced HEK293 cells, confirmation, counter-screen for KCNK9 inhibitor project, cell-based, second counter screen, non-induced KCNK9-HEK293; 40% of 4,900 active; FluxOR thallium flux; inhibition, % at 10 µM; shares compounds with KCNK9 block; AID 492997, 2010;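 active means thallium signal drop beyond 5 SD of the untreated control mean, on both duplicate plates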;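 further: plate controls were buffer only IC0 wells for no effect and SID17386958 at its maximal inhibitory level for full effect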
KCNK3 inh conf = retest of human KCNK3 channel inhibitors, confirmation, CHO cells, FluxOR thallium flux, triplicate | FluxOR fluorescence; 0% buffer, 100% carvedilol maximal block | 99% of 2,400 active | ratio percent of control, % at 10 µM | AID 651638, 2012 | shares compounds with KCNK3 inh;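 active means ratio percent of control, averaged over triplicates, above buffer control mean plus 5 SD, cut at about 64% in these data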;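 further: ratio is the fluorescence rise from min to max over baseline after thallium stimulus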
KCNK3 noninduced = thallium flux inhibition in non-induced cells, primary screen, counter-screen for KCNK3 inhibitor project, cell-based, non-induced KCNK3 line, FluxOR thallium, triplicate; shares compounds with KCNK3 inh; non-induced KCNK3 parental cells; stronger effect = lower value; thallium flux ratio (lower = more inhibition) at 10 µM; 40% of 2,400 active; AID 651747, 2012;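 active means thallium flux ratio, averaged over three wells, more than 5 SD below the buffer control mean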;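 further: host cells are CHO cells without KCNK3 induction; ratio is peak minus trough fluorescence over baseline then normalized to buffer controls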
Numbers without * were called inactive; i = inactive; x = no result shown. Most compounds without a hit are left out; they make up all but 3.7% or so of the library.

SMILES | KCNK9 block | hERG protect | KCNQ1 act | KCNQ1 inh | Kir21 block | KCNK3 inh | KCNK9 block conf | Kir2-1 spec | KCNK9 uninduced | KCNK3 inh conf | KCNK3 noninduced
CSc1cccc(NC(=O)Nc2nc3c(C)cccc3s2)c1 | i | -11 | i | i | -0.7 | i | x | x | x | x | x
O=C(Nc1ccccc1)OCCCc1ccccc1 | i | -8 | i | i | 1.4 | i | i | i | i | x | x
COc1cc(/C=C2\C(=N)N3N=C(S(C)(=O)=O)SC3=NC2=O)ccc1OCCOc1ccc(C)cc1 | i | 0 | i | 10* | 0.01 | -9.1* | i | i | i | 75* | 0.16*
Cc1ccsc1C(=O)N1CCN(c2ccccn2)CC1 | -8.1* | -6 | i | i | 0.41 | i | i | i | i | x | x
COc1cccc(-c2ccc(SCC(=O)c3ccccc3)nn2)c1 | i | -19 | i | i | -0.43 | i | i | i | i | x | x
Cn1cccc1/C=C1\CCC/C(=C\c2cccn2C)C1=O | -9.6* | -36 | i | 14* | -8.6 | -12* | 78%* | 60%* | i | 0 | i
CCOC(=O)N1CCC(n2c(SCC(=O)NCCC3=CCCCC3)nc3ccccc3c2=O)CC1 | i | -21 | i | i | 1.8 | i | i | i | i | x | x
CCOC(=O)c1ccc(N2C(=O)c3n[nH]c(-c4ccco4)c3C2c2ccc([N+](=O)[O-])cc2)cc1 (stereo not drawn) | -8.3* | -5 | i | i | -0.01 | -9.8* | 56%* | i | 42%* | 138* | 0.11*
Cc1nc2c(-c3ccc(F)cc3)c(C)nn2c(C)c1CCC(=O)N1CCC(Cc2ccccc2)CC1 | -9.8* | -10 | i | i | 0.45 | -10* | i | i | 42%* | 115* | i
Cc1ccc(CNC(=O)CCC(=O)N2CC(C)Oc3ccc(Cl)cc32)cc1 (stereo not drawn) | i | -10 | i | i | 0.59 | i | x | x | x | x | x
O=Cc1c(OCc2ccccc2)ccc2ccccc12 | -17* | -9 | i | i | 0 | -11* | 64%* | i | 50%* | 113* | 0.15*
Cc1csc(NC(=O)CSc2nc3ccccc3c3c2CCCC3)n1 | i | -1 | i | i | 1.6 | i | i | i | i | x | x
O=C(CSc1nc2[nH]ncc2c(=O)n1-c1ccc(Cl)c(Cl)c1)NCc1ccccc1Cl | -8.2* | -19 | i | i | 0.02 | -12* | 48%* | i | 34%* | 128* | 0.14*
COc1cc(/C=C2\C(=N)N3N=C(S(C)(=O)=O)SC3=NC2=O)cc(OC)c1OCCOc1ccc(C)cc1 | i | -33 | i | i | -0.23 | -12* | i | i | i | 99* | 0.14*
